Test system: U2OS
Test: Multiplex assay against U2OS
Type: toxicity, cell-based
Conditions: human
Method in brief: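 Live cells were stained at seeding with Hoechst33342, BioTracker Green Microtubule Cytoskeleton Dye, MitoTracker Red and Annexin V Alexa Fluor 680. Following compound addition, they were imaged on a CQ1 microscope at 37°C and 5% CO2 and gated by CellPathfinder machine learning into Hoechst high-intensity objects or normal cells, with normal cells split into healthy, pyknosed or fragmented nuclei and pyknosed cells into mitotic or apoptotic. Tubulin, mitochondrial-mass and membrane-permeability phenotypes are per cents of healthy-nucleus cells.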

[1] = 12 h, 1 µM, compound concentration 1 uM, replicate 1
[2] = 12 h, 1 µM, compound concentration 1 uM, replicate 2
[3] = 12 h, 10 µM, compound concentration 10 uM, replicate 1
[4] = 12 h, 10 µM, compound concentration 10 uM, replicate 2
[5] = 24 h, 1 µM, compound concentration 1 uM, replicate 1
[6] = 24 h, 1 µM, compound concentration 1 uM, replicate 2
[7] = 24 h, 10 µM, compound concentration 10 uM, replicate 1
[8] = 24 h, 10 µM, compound concentration 10 uM, replicate 2
[9] = 48 h, 1 µM, compound concentration 1 uM, replicate 1
[10] = 48 h, 1 µM, compound concentration 1 uM, replicate 2
[11] = 48 h, 10 µM, compound concentration 10 uM, replicate 1
[12] = 48 h, 10 µM, compound concentration 10 uM, replicate 2

SMILES: O=c1[nH]c2ccccc2n1C1CCN(Cc2ccc(-c3[nH]c4cc5ncnc5cc4nc3-c3ccccc3)cc2)CC1
- Population Apoptotic (%) [1]: 44%
- Population Fragmented Nuclei (%) [1]: 6%
- Population Healthy Nuclei (%) [1]: 87%
- Population Hoechst High Intensity Objects (%) [1]: 5%
- Population Membrane Permeable-Phenotype (%) [1]: 37%
- Population Mitochondria Different-Phenotype (%) [1]: 11%
- Population Mitotic Cells (%) [1]: 55%
- Population Normal (%) [1]: 94%
- Population Pyknosed Nuclei (%) [1]: 5%
- Population Tubulin-Different-Phenotype (%) [1]: 24%
- Total Cell Count [1]: 162
- Population Apoptotic (%) [2]: 37%
- Population Fragmented Nuclei (%) [2]: 7%
- Population Healthy Nuclei (%) [2]: 85%
- Population Hoechst High Intensity Objects (%) [2]: 8%
- Population Membrane Permeable-Phenotype (%) [2]: 25%
- Population Mitochondria Different-Phenotype (%) [2]: 16%
- Population Mitotic Cells (%) [2]: 62%
- Population Normal (%) [2]: 91%
- Population Pyknosed Nuclei (%) [2]: 7%
- Population Tubulin-Different-Phenotype (%) [2]: 23%
- Total Cell Count [2]: 124
- Population Apoptotic (%) [3]: 30%
- Population Fragmented Nuclei (%) [3]: 19%
- Population Healthy Nuclei (%) [3]: 66%
- Population Hoechst High Intensity Objects (%) [3]: 4%
- Population Membrane Permeable-Phenotype (%) [3]: 29%
- Population Mitochondria Different-Phenotype (%) [3]: 61%
- Population Mitotic Cells (%) [3]: 69%
- Population Normal (%) [3]: 95%
- Population Pyknosed Nuclei (%) [3]: 13%
- Population Tubulin-Different-Phenotype (%) [3]: 100%
- Total Cell Count [3]: 173
- Population Apoptotic (%) [4]: 46%
- Population Fragmented Nuclei (%) [4]: 38%
- Population Healthy Nuclei (%) [4]: 51%
- Population Hoechst High Intensity Objects (%) [4]: 7%
- Population Membrane Permeable-Phenotype (%) [4]: 54%
- Population Mitochondria Different-Phenotype (%) [4]: 75%
- Population Mitotic Cells (%) [4]: 53%
- Population Normal (%) [4]: 92%
- Population Pyknosed Nuclei (%) [4]: 9%
- Total Cell Count [4]: 142
- Population Apoptotic (%) [5]: 42%
- Population Fragmented Nuclei (%) [5]: 7%
- Population Healthy Nuclei (%) [5]: 83%
- Population Hoechst High Intensity Objects (%) [5]: 5%
- Population Membrane Permeable-Phenotype (%) [5]: 31%
- Population Mitochondria Different-Phenotype (%) [5]: 12%
- Population Mitotic Cells (%) [5]: 57%
- Population Normal (%) [5]: 94%
- Population Pyknosed Nuclei (%) [5]: 9%
- Population Tubulin-Different-Phenotype (%) [5]: 16%
- Total Cell Count [5]: 211
- Population Apoptotic (%) [6]: 41%
- Population Healthy Nuclei (%) [6]: 81%
- Population Hoechst High Intensity Objects (%) [6]: 3%
- Population Membrane Permeable-Phenotype (%) [6]: 14%
- Population Mitochondria Different-Phenotype (%) [6]: 15%
- Population Mitotic Cells (%) [6]: 58%
- Population Normal (%) [6]: 96%
- Population Pyknosed Nuclei (%) [6]: 11%
- Total Cell Count [6]: 157
- Population Apoptotic (%) [7]: 55%
- Population Fragmented Nuclei (%) [7]: 19%
- Population Healthy Nuclei (%) [7]: 50%
- Population Hoechst High Intensity Objects (%) [7]: 6%
- Population Membrane Permeable-Phenotype (%) [7]: 53%
- Population Mitochondria Different-Phenotype (%) [7]: 91%
- Population Mitotic Cells (%) [7]: 44%
- Population Normal (%) [7]: 93%
- Population Pyknosed Nuclei (%) [7]: 30%
- Total Cell Count [7]: 174
- Population Apoptotic (%) [8]: 80%
- Population Fragmented Nuclei (%) [8]: 28%
- Population Healthy Nuclei (%) [8]: 38%
- Population Hoechst High Intensity Objects (%) [8]: 14%
- Population Membrane Permeable-Phenotype (%) [8]: 72%
- Population Mitochondria Different-Phenotype (%) [8]: 88%
- Population Mitotic Cells (%) [8]: 19%
- Population Normal (%) [8]: 85%
- Population Pyknosed Nuclei (%) [8]: 32%
- Population Tubulin-Different-Phenotype (%) [8]: 100%
- Total Cell Count [8]: 130

SMILES: CC(C)(C)NC[C@H](O)COc1nsnc1N1CCOCC1 [TIMOLOL]
- Population Apoptotic (%) [1]: 77%
- Population Fragmented Nuclei (%) [1]: 12%
- Population Healthy Nuclei (%) [1]: 80%
- Population Hoechst High Intensity Objects (%) [1]: 7%
- Population Membrane Permeable-Phenotype (%) [1]: 4%
- Population Mitochondria Different-Phenotype (%) [1]: 9%
- Population Mitotic Cells (%) [1]: 22%
- Population Pyknosed Nuclei (%) [1]: 7%
- Population Tubulin-Different-Phenotype (%) [1]: 8%
- Population Apoptotic (%) [2]: 100%
- Population Fragmented Nuclei (%) [2]: 5%
- Population Healthy Nuclei (%) [2]: 88%
- Population Hoechst High Intensity Objects (%) [2]: 8%
- Population Membrane Permeable-Phenotype (%) [2]: 8%
- Population Mitochondria Different-Phenotype (%) [2]: 11%
- Population Mitotic Cells (%) [2]: 0%
- Population Normal (%) [2]: 92%
- Population Pyknosed Nuclei (%) [2]: 5%
- Population Tubulin-Different-Phenotype (%) [2]: 18%
- Population Apoptotic (%) [3]: 30%
- Population Fragmented Nuclei (%) [3]: 8%
- Population Healthy Nuclei (%) [3]: 77%
- Population Hoechst High Intensity Objects (%) [3]: 6%
- Population Membrane Permeable-Phenotype (%) [3]: 6%
- Population Mitochondria Different-Phenotype (%) [3]: 8%
- Population Mitotic Cells (%) [3]: 69%
- Population Normal (%) [3]: 93%
- Population Pyknosed Nuclei (%) [3]: 14%
- Population Tubulin-Different-Phenotype (%) [3]: 8%
- Population Apoptotic (%) [4]: 33%
- Population Healthy Nuclei (%) [4]: 79%
- Population Hoechst High Intensity Objects (%) [4]: 3%
- Population Membrane Permeable-Phenotype (%) [4]: 4%
- Population Mitochondria Different-Phenotype (%) [4]: 7%
- Population Mitotic Cells (%) [4]: 66%
- Population Normal (%) [4]: 96%
- Population Pyknosed Nuclei (%) [4]: 11%
- Population Tubulin-Different-Phenotype (%) [4]: 4%
- Population Apoptotic (%) [5]: 63%
- Population Fragmented Nuclei (%) [5]: 10%
- Population Healthy Nuclei (%) [5]: 82%
- Population Hoechst High Intensity Objects (%) [5]: 4%
- Population Mitochondria Different-Phenotype (%) [5]: 7%
- Population Mitotic Cells (%) [5]: 36%
- Population Normal (%) [5]: 95%
- Population Tubulin-Different-Phenotype (%) [5]: 12%
- Population Apoptotic (%) [6]: 50%
- Population Fragmented Nuclei (%) [6]: 11%
- Population Healthy Nuclei (%) [6]: 81%
- Population Hoechst High Intensity Objects (%) [6]: 5%
- Population Membrane Permeable-Phenotype (%) [6]: 2%
- Population Mitochondria Different-Phenotype (%) [6]: 18%
- Population Mitotic Cells (%) [6]: 50%
- Population Normal (%) [6]: 94%
- Population Pyknosed Nuclei (%) [6]: 6%
- Population Tubulin-Different-Phenotype (%) [6]: 21%
- Population Apoptotic (%) [7]: 20%
- Population Fragmented Nuclei (%) [7]: 7%
- Population Healthy Nuclei (%) [7]: 85%
- Population Hoechst High Intensity Objects (%) [7]: 5%
- Population Membrane Permeable-Phenotype (%) [7]: 5%
- Population Mitochondria Different-Phenotype (%) [7]: 2%
- Population Mitotic Cells (%) [7]: 80%
- Population Normal (%) [7]: 94%
- Population Pyknosed Nuclei (%) [7]: 6%
- Population Tubulin-Different-Phenotype (%) [7]: 5%
- Population Apoptotic (%) [8]: 41%
- Population Healthy Nuclei (%) [8]: 81%
- Population Hoechst High Intensity Objects (%) [8]: 2%
- Population Membrane Permeable-Phenotype (%) [8]: 3%
- Population Mitochondria Different-Phenotype (%) [8]: 5%
- Population Mitotic Cells (%) [8]: 58%
- Population Normal (%) [8]: 97%
- Population Pyknosed Nuclei (%) [8]: 11%
- Population Tubulin-Different-Phenotype (%) [8]: 4%
- Population Apoptotic (%) [9]: 23%
- Population Membrane Permeable-Phenotype (%) [9]: 1%
- Population Mitochondria Different-Phenotype (%) [9]: 12%
- Population Mitotic Cells (%) [9]: 76%
- Population Tubulin-Different-Phenotype (%) [9]: 5%
- Population Apoptotic (%) [10]: 42%
- Population Fragmented Nuclei (%) [10]: 5%
- Population Healthy Nuclei (%) [10]: 88%
- Population Hoechst High Intensity Objects (%) [10]: 1%
- Population Membrane Permeable-Phenotype (%) [10]: 13%
- Population Mitochondria Different-Phenotype (%) [10]: 17%
- Population Mitotic Cells (%) [10]: 57%
- Population Normal (%) [10]: 98%
- Population Pyknosed Nuclei (%) [10]: 5%
- Population Tubulin-Different-Phenotype (%) [10]: 21%
- Population Apoptotic (%) [11]: 46%
- Population Fragmented Nuclei (%) [11]: 1%
- Population Healthy Nuclei (%) [11]: 93%
- Population Hoechst High Intensity Objects (%) [11]: 2%
- Population Membrane Permeable-Phenotype (%) [11]: 1%
- Population Mitochondria Different-Phenotype (%) [11]: 9%
- Population Mitotic Cells (%) [11]: 53%
- Population Normal (%) [11]: 97%
- Population Tubulin-Different-Phenotype (%) [11]: 6%
- Population Apoptotic (%) [12]: 27%
- Population Fragmented Nuclei (%) [12]: 3%
- Population Healthy Nuclei (%) [12]: 91%
- Population Hoechst High Intensity Objects (%) [12]: 1%
- Population Membrane Permeable-Phenotype (%) [12]: 4%
- Population Mitochondria Different-Phenotype (%) [12]: 10%
- Population Mitotic Cells (%) [12]: 72%
- Population Normal (%) [12]: 98%
- Population Pyknosed Nuclei (%) [12]: 4%
- Population Tubulin-Different-Phenotype (%) [12]: 13%

Source: ChEMBL document CHEMBL4689842, “EUbOPEN Chemogenomics Library wave 1” (2021)
